High-throughput results: PubChem, several laboratories
UPR CHOP act: activators of apoptotic CHOP UPR arm, primary screen, cell-based, CHO-CHOP luciferase reporter, luminescence, uHTS; UPR activation; percent of tunicamycin response over DMSO baseline; activation, % at 10 µM; 330,000 tested, 0.34% active; AID 449763, 2010;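 active = at 10 µM dose, activation of 40% or more, normalized to positive control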;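 also: 100% = tunicamycin at 10 µg/mL and 0% = DMSO alone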
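assay system = CHO CHOP reporter cells | amount = 500 CHO-CHOP cells per well | buffer or medium = F12 with 10% FBS | incubation = 16-18 h cell attachment, then 6 h compound exposure, 37 °C | detection = luminescence read with Steady-Glo | read-out = percent activation relative to tunicamycin control | controls = tunicamycin high control, DMSO low control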
V-ATPase pHluor: regulators of yeast V-ATPase proton pumping, primary screen, pHLuorin cytosolic pH fluorescence; S. cerevisiae; response, % at 10 µM; 350,000 tested, 0.37% active; in the data active = response mostly above about 7.3%, no sharp cut-off; inactive = mostly below about 5.4%; also: actives read high
XBP1 UPR activ: activators of adaptive XBP1 UPR arm, primary screen, cell-based, CHO-XBP1 luciferase reporter, luminescence, uHTS. IRE1-XBP1 UPR activation; percent of tunicamycin response, DMSO as zero. activation, % at 20 µM. 330,000 tested, 0.33% active. AID 463104, 2010;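 active = versus positive control, 20 µM dose yields 30% or more activation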;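 also: 100% = tunicamycin at 10 µg/mL and 0% = DMSO only wells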
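incubation = overnight seeding at 37 °C, 6 h compound treatment at 37 °C | assay system = CHO-XBP1 cells stably carrying IRE1-XBP1-driven luciferase reporter | input = 1000 cells per well | detection = luciferase luminescence | dosing = single point, 20 µM final compound, 1% DMSO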
Tb MetRS inh: T. brucei MetRS inhibitors, primary screen, biochemical, luminescence. 360,000 tested, 0.4% active. AID 624268, 2012. inhibition, % at 11.9 µM. methionyl-tRNA synthetase (Trypanosoma brucei brucei). purified T. brucei MetRS, ATP depletion, Kinase-Glo luminescence;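 active = inhibition above a per-plate cutoff of the control wells' mean inhibition plus 3 SD, cut at about 5.5% in these data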;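 also: 0% = DMSO wells median and 100% = median of wells with control inhibitor compound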
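Material: T. brucei methionyl-tRNA synthetase, purified; reagent: substrates ATP, L-methionine and bulk Escherichia coli tRNA; dosing: 11.9 µM single point; timing: 15 min plus 2 h at 25 °C; detection: luminescence of leftover ATP; evaluation: % inhibition; control set: DMSO-only wells as low control; replicates: singlicate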
CHOP inhibitor: inhibitors of CHOP promoter induction, primary screen, cell-based, unfolded protein response, luciferase reporter | CHO-K1 CHOP-promoter luciferase, tunicamycin-induced, 15-18 h | inhibition, % at 10 µM | 220,000 tested, 3.8% active;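 active = compounds that reduced the stress-induced luciferase reporter signal by more than about 70% of percent inhibition, limit read from the data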;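 also: 0% = tunicamycin plus vehicle and 100% = wells without tunicamycin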
CHOP UPR conf: activators of apoptotic CHOP UPR arm, confirmation, cell-based, CHO-CHOP luciferase reporter, single concentration. activation, % at 10 µM. AID 463112, 2010. 1,000 tested, 64% active. CHO-CHOP cells, CHOP-luciferase reporter luminescence; percent of tunicamycin response, DMSO as zero. shares compounds with UPR CHOP act; in the data active = activation above about 33%;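 also: 0% = DMSO wells and 100% = tunicamycin 10 µg/mL wells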
* hit, by the source's call; nt = no result given. This is one part of a sample in which hits are shown more often than they occur.

SMILES	UPR CHOP act	V-ATPase pHluor	XBP1 UPR activ	Tb MetRS inh	CHOP inhibitor	CHOP UPR conf
O=C(/C=C/Sc1ccccc1)c1ccc(Cl)cc1	113*	-2	29	-1	7	104*
COc1ccc(CNC(=O)COc2ccc(C(=O)c3ccc(F)cc3)cc2)cc1	56*	2	4	0	-9	-2
Cn1nc(C(C)(C)C)cc1C(=O)N1CCCCC1c1cc(C(=O)Nc2ccccc2)no1 (stereo not drawn)	nt	nt	nt	0	nt	nt
CCOC(=O)c1c(-c2ccccc2)csc1NC(=O)CCN1C(=O)c2ccccc2C1=O	-1	0	0	0	37	nt
C/C(=N\NC(=O)c1ccc(Cl)c(Cl)c1)c1ccccn1	367*	5	4	-1	nt	322*
COC(=O)Cn1c(=NC(=O)c2ccc([N+](=O)[O-])s2)sc2cc(Br)ccc21	50*	nt	11	nt	45	24
CC1(C(=O)Nc2cccc(NS(C)(=O)=O)c2)Cc2c(-c3cccc(C(N)=O)c3)ccnc2O1 (stereo not drawn)	nt	nt	nt	0	nt	nt
COc1cc(/C=C/[N+](=O)[O-])ccc1OC(=O)c1cc2ccccc2oc1=O	120*	-2	-10	-1	nt	-4
CCOC(=O)Cc1csc(N/N=C/c2cccc([N+](=O)[O-])c2)n1	2	3	-4	-1	nt	nt
O=C(N/N=C/c1ccccn1)c1cc([N+](=O)[O-])cc([N+](=O)[O-])c1	45*	0	4	0	29	65*
CCOC(=O)C1=C(CCl)NC(=O)NC1c1ccc2c(c1)OCO2 (stereo not drawn)	44*	3	-5	-1	nt	37*
Cc1ccc(-c2nc(CS(=O)(=O)CC(=O)N3CCCCCC3)c(C)o2)cc1	3	-7	3	-2	59	nt
COc1ccc(NC(=O)c2ccsc2NC(C)=O)cc1	0	2	0	0	24	nt
CC(C)C(=O)N1CCC1(C)C(=O)Nc1ccc2[nH]ccc2c1 (stereo not drawn)	nt	nt	nt	0	nt	nt
Cc1ccc(C(=O)Oc2ccc(Cl)c3cccnc23)cc1[N+](=O)[O-]	81*	-4	22	0	-5	65*
COc1ccc(NC(=O)C2CCN(S(=O)(=O)c3ccc(Cl)c(C(F)(F)F)c3)CC2)cn1	nt	-1	nt	0	nt	nt
CC(C)C(=O)n1nc(-c2cccnc2)nc1NCc1cccs1	0	-1	0	-1	17	nt
Cc1ccc([C@H]2C[C@H](O)[C@@H](n3cc(-c4ccc(F)cc4)nn3)CN2CC2CCCCC2)cc1	nt	3	nt	-1	nt	nt
COC(=O)c1cc(=O)n(Cc2ccc3c(c2)OCO3)c(=Nc2ccc(F)c(Cl)c2)s1	62*	-3	3	0	-30	73*
CSc1ccccc1NC(=O)CN(Cc1ccccc1)S(C)(=O)=O	0	0	3	-1	42	nt
COCCN=c1scc(-c2cccs2)n1/N=C/c1ccc(O)c(O)c1O	347*	-5	8	0	-150	104*
Cn1c(SCC(=O)Nc2ccc(N3CCOCC3)c(Cl)c2)nnc1C(O)c1ccccc1 (stereo not drawn)	43*	0	0	0	33	-1
Cc1ccc(N2CCN(C(=O)C(=O)c3ccc4c(c3)OCO4)CC2)cc1	nt	nt	nt	-1	nt	nt
CC1(C(=O)Nc2ccccc2F)CCN1C(=O)Cc1cc(F)ccc1F (stereo not drawn)	nt	nt	nt	3	nt	nt
C=CCn1c(O)c(N=NC(=S)Nc2ccccc2C)c2cc(S(=O)(=O)N3CCOCC3)ccc21	45*	0	3	1	-88	31
Cc1oc2ncnc(N)c2c1C	-1	0	0	-2	2	nt
CCN=c1scc(C)n1/N=C/c1ccc(O)c(O)c1O	79*	1	7	0	10	9
Oc1ccc(CN2CCN(c3ccccc3)CC2)c2cccnc12	67*	4	16	-1	35	50*
Oc1ccc(CN2CCc3ccccc3C2)c2cccnc12	104*	0	12	-1	56	102*
